In publication PMC7138454 (Journal of medicinal chemistry, 2014):
pIC50: −log10 of the molar value. “And” between values parts separate entries of the source, which are not always exact repeats. Equal entries are not always repeated. “Also recorded” adds a separate entry of the source. Where two headings read alike, the source gives them in different places. One block for each molecule: values may come before it.

Assays:
OXE receptor [1] = target: T1, OXE receptor (Homo sapiens, UniProt Q8TDS5); experiment: Agonist activity: calcium mobilization in neutrophils by the compound itself; type: cell-based
Outline: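 Neutrophils were isolated by dextran sedimentation, Ficoll centrifugation and hypotonic lysis, then loaded with indo-1 AM. In PBS with Ca++ 1.8 mM and Mg++ 1 mM (final, added 5 min before), cells sat in a stirred cuvette at 37 °C. Fluorescence was read at excitation 331 nm and emission 410 nm. After a stable baseline, DMSO vehicle or test compound was added, and 2 min later 5-oxo-ETE (10 nM final). Digitonin (0.1% final) gave maximal fluorescence.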

OXE receptor [2] = target: T1, OXE receptor; experiment: 5-oxo-ETE-induced calcium mobilization in indo-1-loaded neutrophils; type: cell-based; settings: for Effect on 5-oxo-ETE-induced calcium mobilization: compound 10 μM
eosinophils = experiment: 5-oxo-ETE-induced actin polymerization in eosinophils; type: cell-based, human; settings: 5-oxo-ETE 10 nM
neutrophils = experiment: 5-oxo-ETE-induced actin polymerization in neutrophils; type: cell-based, human; settings: 5-oxo-ETE 10 nM
Outline: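 Unfractionated leukocytes came from healthy-donor blood by dextran sedimentation and hypotonic lysis. They were labelled with APC anti-CD49d (30 min, ice) and held at 5.5 × 10^6 cells/ml in PBS with Ca++ 1.8 mM and Mg++ 1 mM. Cells were preincubated 5 min at 37 °C with DMSO vehicle or test compound, then given 5-oxo-ETE (10 nM final) for 20 s. They were fixed in formaldehyde (8.5% final), permeabilised with lysophosphatidylcholine and stained overnight at 4 °C with NBD-phallacidin (0.3 μM final). F-actin was read by flow cytometry.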

LTB4 = experiment: Selectivity: calcium mobilization in neutrophils in response to LTB4; type: cell-based, human; settings: compound 10 μM; LTB4 10 nM
Outline: (§1)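 Neutrophils were prepared by dextran sedimentation, Ficoll and hypotonic lysis, loaded with indo-1 AM, and placed in a stirred cuvette at 37 °C in PBS with Ca++ 1.8 mM and Mg++ 1 mM. Fluorescence was read at excitation 331 nm and emission 410 nm. Vehicle or test compound was added at baseline, 5-oxo-ETE (10 nM final) 2 min later, and the second agonist 2 min after that. Digitonin (0.1% final) followed 1 min later for maximal signal.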

PAF = experiment: Selectivity: calcium mobilization in neutrophils in response to PAF; type: cell-based, human; settings: compound 10 μM; PAF 10 nM
Outline: as §1

fMLP = experiment: Selectivity: calcium mobilization in neutrophils in response to fMLP; type: cell-based, human; settings: compound 10 μM; fMLP 100 nM
Outline: as §1

IL-8 = experiment: Selectivity: calcium mobilization in neutrophils in response to IL-8; type: cell-based, human; settings: compound 10 μM; IL-8 10 nM
Outline: as §1

[3] = Metabolism by rat liver homogenates in the presence of NADPH; type: in vitro ADME; settings: 20 μM, NADPH 1 mM, 60 min, 37 °C
Outline: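 Liver from male Sprague-Dawley rats was homogenised in ice-cold 0.25 M sucrose and spun at 600 × g for 10 min; the supernatant served as homogenate. It was incubated with test compound (20 μM) in phosphate buffer (pH 7.4, 50 mM final) with NADPH (1 mM final) for 60 min at 37 °C. Reactions were stopped with ice-cold MeOH. Products were analysed by reversed-phase C18 HPLC (22–42% acetonitrile gradient, 0.02% acetic acid) with photodiode-array UV detection.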

[4] = Metabolism by rat liver homogenates in medium favoring β-oxidation; type: in vitro ADME; settings: medium containing ATP, CoA, L-carnitine and NAD+
[5] = Preliminary pharmacokinetic experiments in rats, oral administration; type: in vivo, rat; settings: unpublished data
OXE receptor [6] = target: T1, OXE receptor; settings: concentration of 30 μM; cited from earlier work
OXE receptor [7] = settings: cited from earlier work
OXE receptor [8] = target: T1, OXE receptor; settings: cited from earlier work
[9] = calcium mobilization, 5-oxo-ETE 10 nM

T1 sequence (Q8TDS5 whole entry): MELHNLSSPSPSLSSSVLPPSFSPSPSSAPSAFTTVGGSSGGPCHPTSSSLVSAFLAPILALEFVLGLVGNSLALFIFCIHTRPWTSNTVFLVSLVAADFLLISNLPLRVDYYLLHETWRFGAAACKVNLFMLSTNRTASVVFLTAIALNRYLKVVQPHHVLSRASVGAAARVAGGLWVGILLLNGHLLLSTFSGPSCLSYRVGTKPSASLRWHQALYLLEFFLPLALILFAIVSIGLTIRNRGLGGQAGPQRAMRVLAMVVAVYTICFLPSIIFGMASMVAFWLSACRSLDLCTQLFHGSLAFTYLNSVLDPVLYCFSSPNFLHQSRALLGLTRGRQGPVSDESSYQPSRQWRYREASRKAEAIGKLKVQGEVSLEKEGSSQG

Compound: CCCCCCc1nc2ccccc2cc1C(=O)CCCC(=O)O [quinoline derivative]
- Agonist activity (calcium mobilization by the compound itself) (OXE receptor [1]): did not act as an agonist

- Antagonist potency compared with 10 (OXE receptor [2]; [9]): slightly increased potency
Compound: CCCCCCCCc1cc2ccccc2n1C(=O)CCCC(=O)O [compound 12]

- Antagonist potency compared with 10 (OXE receptor [2]; [9]): nearly eliminated antagonist activity
Compound: CCCCCCc1cc2ccccc2n1C(=O)CCC(=O)O [compound 29, 4-(2-Hexyl-indol-1-yl)-4-oxo-butyric acid]

- Increase in antagonist potency relative to 10 (OXE receptor [2]; [9]): over 10 times
Compound: CCCCCCc1cc2ccccc2n1C(=O)CC(C)CC(=O)O (stereo not shown) [compound 27, 5-(2-hexyl-1H-indol-1-yl)-3-methyl-5-oxopentanoic acid]

- Antagonist potency compared with 48 (OXE receptor [2]; [9]): slightly increased potency
Compound: CCCCCCc1c(C(=O)CCCC(=O)O)c2ccccc2n1C [compound 50, 5-(2-hexyl-1-methyl-1-H-indol-3-yl)-5-oxo-pentanoic acid]

- Antagonist potency compared with 10 (OXE receptor [2]; [9]): relatively little effect
Compound: CCCCCCc1cc2ccccc2n1C(=O)CC1(CC(=O)O)CC1 [compound 25, 2-(1-(2-(2-hexyl-1H-indol-1-yl)-2-oxoethyl)cyclopropyl)acetic acid]

Compound: CSc1nc2ccc3nc(NC(=O)C(c4ccccc4)c4ccccc4)sc3c2s1 [Gue1654, 7-(methylthio)-2-[(2,2-diphenylacetyl)amino]benzo[1,2-d:4,3-d′]bisthiazole]
- Times less potent than 53 and 34 in blocking actin polymerization in eosinophils (eosinophils): about 10 times
- Times less potent than 53 and 34 in blocking actin polymerization in neutrophils (neutrophils): about 10 times

- Antagonist potency compared with 27 (OXE receptor [2]; [9]): reduced potency by several fold
Compound: CCCCCCc1cc2cc(Br)ccc2n1C(=O)CC(C)CC(=O)O (stereo not shown) [compound 42, 5-(5-bromo-2-hexyl-1-H-indol-1-yl)-3-methyl-5-oxo-pentanoic acid]

- Reduction in antagonist potency relative to 10 (OXE receptor [2]; [9]): about 10 fold
Compound: CCCCCCc1cc2ccccc2n1C(=O)CC(C)(C)CC(=O)O [compound 17, 5-(2-hexyl-1H-indol-1-yl)-3,3-dimethyl-5-oxopentanoic acid]

- pIC50 (OXE receptor [2]; IC50, inhibition of 5-oxo-ETE-induced calcium mobilization in neutrophils, 5-oxo-ETE 10 nM added 2 min after antagonist): 7.55 and ~7.52
- Further increase in antagonist potency relative to 51 and 52 (OXE receptor [2]; [9]): over 10 fold
- Effect on 5-oxo-ETE-induced calcium mobilization (OXE receptor [2]; 5-oxo-ETE 10 nM): completely blocked
- Extent of metabolism [3]: metabolized to an even lesser extent
- Appearance in the blood [5]: appear rapidly in the blood
Compound: CCCCCCc1c(C(=O)CC(C)CC(=O)O)c2cc(Cl)ccc2n1C (racemic) [compound 53, 5-(5-Chloro-2-hexyl-1-methyl-1H-indol-3-yl)-3-methyl-5-oxo-pentanoic acid]
- Effect on calcium response to LTB4 (LTB4): no effect
- Effect on calcium response to PAF (PAF): no effect
- Effect on calcium response to fMLP (fMLP): no effect
- Effect on calcium response to IL-8 (IL-8): no effect
- Metabolism under conditions favoring β-oxidation [4]: Negligible metabolism; also recorded: no evidence for the metabolism

Compound: O=C(O)CCCC(=O)n1ccc2ccccc21 [1(5-oxovalerate)indole]
- Antagonist activity (OXE receptor [6]): no detectable activity

- Antagonist potency compared with 13 (OXE receptor [2]; [9]): little effect
Compound: CCCCCCCCC/C=C\c1cc2ccccc2n1C(=O)CCCC(=O)O [compound 15, (Z)-5-oxo-5-(2-(undec-1-en-1-yl)-1H-indol-1-yl)pentanoic acid]

Compound: CCCCC/C=C\CC(=O)/C=C/C=C\C/C=C\CCCC(=O)O [12-oxo-ETE]
- Activation of the OXE receptor (OXE receptor [7]): do not activate the OXE receptor

Compound: CCCCC/C=C\C/C=C\C/C=C\C=C\[C@@H](O)CCCC(=O)O [5-HETE, 5S-hydroxy-6E,8Z,11Z,14Z-eicosatetraenoic acid]
- Times less potent than 5-oxo-ETE (OXE receptor [7]): 100 times

- Antagonist potency compared with 27 (OXE receptor [2]; [9]): reduced potency by several fold
Compound: CCCCCCc1cc2ccc(OC)cc2n1C(=O)CC(C)CC(=O)O (stereo not shown) [compound 36, 5-(2-hexyl-6-methoxy-1-H-indol-1-yl)-3-methyl-5-oxo-pentanoic acid]

- Antagonist potency compared with 10 (OXE receptor [2]; [9]): small decrease in potency
Compound: CCCCCc1cc2ccccc2n1C(=O)CCCC(=O)O [compound 9]

- Reduction in antagonist potency relative to 10 (OXE receptor [2]; [9]): over 10 fold
Compound: CCCCc1cc2ccccc2n1C(=O)CCCC(=O)O [compound 8]

- Effect on 5-oxo-ETE-induced calcium mobilization (OXE receptor [2]; 5-oxo-ETE 10 nM): completely blocked
- Converted to a more polar product [3]: about 12%
- Extent of metabolism [3]: metabolized to a small extent
- Appearance in the blood [5]: appear rapidly in the blood
Compound: CCCCCCc1cc2ccc(Cl)cc2n1C(=O)CC(C)CC(=O)O (racemic) [compound 34, 5-(6-Chloro-2-hexyl-indol-1-yl)-3-methyl-5-oxo-pentanoic acid]
- Effect on calcium response to LTB4 (LTB4): no effect
- Effect on calcium response to PAF (PAF): no effect
- Effect on calcium response to fMLP (fMLP): no effect
- Effect on calcium response to IL-8 (IL-8): no effect
- Metabolism under conditions favoring β-oxidation [4]: Negligible metabolism; also recorded: no evidence for the metabolism

- Antagonist potency compared with 53 (OXE receptor [2]; [9]): equipotent
Compound: CCCCCCc1c(C(=O)CC(C)CC(=O)O)c2cc(Br)ccc2n1C (stereo not shown) [compound 54, 5-(5-bromo-2-hexyl-1-methyl-1-H-indol-3-yl)-3-methyl-5-oxo-pentanoic acid]

Compound: O=C(O)CCCC(=O)/C=C/C=C\C/C=C\C/C=C\CCCCCO [5-oxo-20-hydroxy-ETE]
- Times less potent than 5-oxo-ETE (OXE receptor [7]): 100 times

- Increase in antagonist potency relative to 27 (OXE receptor [2]; [9]): approximately 3 fold
Compound: CCCCCCc1cc2ccc(Br)cc2n1C(=O)CC(C)CC(=O)O (stereo not shown) [compound 35, 5-(6-bromo-2-hexyl-1-H-indol-1-yl)-3-methyl-5-oxo-pentanoic acid]

- Effect on 5-oxo-ETE-induced calcium mobilization (OXE receptor [2]; 5-oxo-ETE 10 nM): completely abolished
Compound: CCCCCCc1cc2ccccc2n1C(=O)CCCC(=O)O [compound 10]

- Antagonist potency compared with 27 (OXE receptor [2]; [9]): relatively little effect
Compound: CCCCCCc1cc2cc(Cl)ccc2n1C(=O)CC(C)CC(=O)O (stereo not shown) [compound 41, 5-(5-chloro-2-hexyl-1-H-indol-1-yl)-3-methyl-5-oxo-pentanoic acid]

- Increase in antagonist potency relative to 52 (OXE receptor [2]; [9]): about 4 fold
Compound: CCCCCCc1c(C(=O)CC(C)CC(=O)O)c2ccc(Cl)cc2n1C (stereo not shown) [compound 56, 5-(6-chloro-2-hexyl-1-methyl-1-H-indol-3-yl)-3-methyl-5-oxo-pentanoic acid]

- Antagonist potency compared with 27 (OXE receptor [2]; [9]): relatively little effect
Compound: CCCCCCc1c(C)c2ccccc2n1C(=O)CC(C)CC(=O)O (stereo not shown) [compound 47, 5-(2-hexyl-3-methyl-1-H-indol-1-yl)-3-methyl-5-oxo-pentanoic acid]

Compound: CCCCCC(=O)/C=C/C=C\C/C=C\C/C=C\CCCC(=O)O [15-oxo-ETE]
- Activation of the OXE receptor (OXE receptor [7]): do not activate the OXE receptor

- Antagonist potency compared with 10 (OXE receptor [2]; [9]): slightly increased potency
Compound: CCCCCCCCCCCc1cc2ccccc2n1C(=O)CCCC(=O)O [compound 13]

Compound: CCCCC/C=C\C[C@H](O)/C=C/C=C\C=C\C(=O)CCCC(=O)O [5-oxo-12-HETE, 5-oxo-12S-hydroxy-6E,8Z,10E,14Z-eicosatetraenoic acid]
- Agonist activity (calcium mobilization by the compound itself) (OXE receptor [8]): Neither compound mobilized intracellular calcium; also recorded: not itself affecting intracellular calcium levels

- Antagonist potency compared with 10 (OXE receptor [2]; [9]): slightly increased potency
Compound: CCCCCCCc1cc2ccccc2n1C(=O)CCCC(=O)O [compound 11]

- Antagonist potency compared with 10 (OXE receptor [2]; [9]): reduced potency
Compound: CCCC/C=C/c1cc2ccccc2n1C(=O)CCCC(=O)O [compound 14, 5-(2-Hex-1-enyl-indol-1-yl)-5-oxo-pentanoic acid]

Compound: CCCCC/C=C\C[C@H](O)/C=C/C=C/C=C/C(=O)CCCC(=O)O [8-trans-5-oxo-12-HETE]
- Agonist activity (calcium mobilization by the compound itself) (OXE receptor [8]): Neither compound mobilized intracellular calcium

- Antagonist potency compared with 27 (OXE receptor [2]; [9]): less potent than 27
- Increase in antagonist potency relative to 50 (OXE receptor [2]; [9]): about 10 times
Compound: CCCCCCc1c(C(=O)CCCC(=O)O)c2cc(Cl)ccc2n1C [compound 51, 5-(5-chloro-2-hexyl-1-methyl-1-H-indol-3-yl)-5-oxo-pentanoic acid]

- Effect on 5-oxo-ETE-induced calcium mobilization (OXE receptor [2]; 5-oxo-ETE 10 nM): modest antagonist effect
Compound: CCCCCCc1[nH]c2ccccc2c1C(=O)CCCC(=O)O [compound 48, 5-(2-Hexyl-1H-indol-3-yl)-5-oxo-pentanoic acid]
